How the values were obtained:
[1] = system: full-length RNF146 or RNF146(RING-WWE); test: E2~Ub/lysine reactivity assay with UbcH5; type: biochemical, human; details: ligand added to full-length RNF146 or RING-WWE fragment, not RING-only construct
Method in brief: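 Mouse RNF146(RING-WWE) (residues 30–183), made from a GST-tagged construct with TEV cleavage, or His6-T7-tagged full-length RNF146. UbcH5~Ub was charged by wheat E1 (1.5 μM) with 100 μM E2, 200 μM K0 Ub, 2.5 mM MgCl2 and 2 mM ATP in PBS at 37 °C for 30 min, then SEC-purified. Final: 25 μM E2, 4 or 8 μM E3, ± iso-ADPr. Started with 40 mM L-lysine at 35 °C; sampled 1–15 min; non-reducing SDS-PAGE, Coomassie/Oriole stain.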

TNKS(5ARC) [2] = biological target: T1, TNKS(5ARC) (human, UniProt O95271 173-961); test: pull-down
T1 sequence (looked up): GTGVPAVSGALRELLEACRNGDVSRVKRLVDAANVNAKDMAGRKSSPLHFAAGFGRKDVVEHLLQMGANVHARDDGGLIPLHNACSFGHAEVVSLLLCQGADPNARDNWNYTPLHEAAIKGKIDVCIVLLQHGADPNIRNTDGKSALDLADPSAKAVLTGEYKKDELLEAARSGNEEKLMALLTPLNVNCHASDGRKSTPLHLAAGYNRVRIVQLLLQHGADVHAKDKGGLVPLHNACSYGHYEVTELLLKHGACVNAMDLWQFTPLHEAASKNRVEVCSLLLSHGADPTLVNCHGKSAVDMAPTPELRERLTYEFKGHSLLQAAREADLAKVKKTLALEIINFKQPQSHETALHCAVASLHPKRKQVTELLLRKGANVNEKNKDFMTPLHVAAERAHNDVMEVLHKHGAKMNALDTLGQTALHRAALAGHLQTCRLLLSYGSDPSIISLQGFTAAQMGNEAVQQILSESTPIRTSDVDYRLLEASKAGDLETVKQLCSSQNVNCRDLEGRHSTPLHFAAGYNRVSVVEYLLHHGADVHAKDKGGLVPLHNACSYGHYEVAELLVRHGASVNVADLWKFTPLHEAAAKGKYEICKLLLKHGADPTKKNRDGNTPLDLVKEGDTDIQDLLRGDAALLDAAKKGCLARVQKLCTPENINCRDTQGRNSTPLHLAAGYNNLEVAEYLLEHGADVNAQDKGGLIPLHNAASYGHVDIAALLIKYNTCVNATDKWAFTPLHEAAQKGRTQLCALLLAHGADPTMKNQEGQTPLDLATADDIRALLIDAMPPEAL

[3] = biological target: T2, Full-length mouse tankyrase-1 (mouse, UniProt Q6PFX9 1-1320); test: pull-down
T2 sequence (looked up): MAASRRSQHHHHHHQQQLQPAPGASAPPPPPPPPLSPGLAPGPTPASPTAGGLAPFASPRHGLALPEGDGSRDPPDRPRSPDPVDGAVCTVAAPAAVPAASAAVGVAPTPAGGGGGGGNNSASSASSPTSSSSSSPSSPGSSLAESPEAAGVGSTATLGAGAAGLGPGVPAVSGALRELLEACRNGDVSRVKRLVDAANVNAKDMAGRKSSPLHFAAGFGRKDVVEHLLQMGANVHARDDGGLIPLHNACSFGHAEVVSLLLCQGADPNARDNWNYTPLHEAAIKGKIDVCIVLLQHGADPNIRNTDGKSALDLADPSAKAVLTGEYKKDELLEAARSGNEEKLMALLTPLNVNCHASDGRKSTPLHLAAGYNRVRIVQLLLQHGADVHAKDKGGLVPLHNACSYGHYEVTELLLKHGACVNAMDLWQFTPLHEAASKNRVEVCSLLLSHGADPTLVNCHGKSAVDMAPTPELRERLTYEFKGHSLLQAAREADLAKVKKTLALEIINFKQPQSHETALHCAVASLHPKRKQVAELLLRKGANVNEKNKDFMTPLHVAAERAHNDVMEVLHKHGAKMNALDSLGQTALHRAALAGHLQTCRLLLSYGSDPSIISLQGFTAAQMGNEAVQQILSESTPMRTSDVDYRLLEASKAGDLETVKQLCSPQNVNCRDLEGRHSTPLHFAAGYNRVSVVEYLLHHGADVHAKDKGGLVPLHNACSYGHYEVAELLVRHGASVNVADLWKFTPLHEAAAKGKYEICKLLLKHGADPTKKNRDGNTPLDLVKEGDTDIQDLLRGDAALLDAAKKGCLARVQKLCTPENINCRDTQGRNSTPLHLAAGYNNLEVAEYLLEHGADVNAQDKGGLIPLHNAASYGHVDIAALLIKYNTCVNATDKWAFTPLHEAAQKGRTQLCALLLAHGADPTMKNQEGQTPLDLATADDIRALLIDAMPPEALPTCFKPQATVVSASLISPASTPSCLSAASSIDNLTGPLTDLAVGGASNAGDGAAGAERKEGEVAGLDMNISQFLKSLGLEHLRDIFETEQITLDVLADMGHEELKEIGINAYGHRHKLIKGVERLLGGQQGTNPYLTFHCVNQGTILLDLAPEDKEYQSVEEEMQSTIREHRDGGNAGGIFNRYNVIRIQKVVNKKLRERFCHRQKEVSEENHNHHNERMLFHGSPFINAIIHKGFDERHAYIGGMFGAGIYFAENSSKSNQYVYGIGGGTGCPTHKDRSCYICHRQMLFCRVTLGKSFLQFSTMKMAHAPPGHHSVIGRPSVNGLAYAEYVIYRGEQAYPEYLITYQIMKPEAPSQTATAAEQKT

TNKS(5ARC) [4] = biological target: T1, TNKS(5ARC); test: SEC-MALS

Molecule	binding result (TNKS(5ARC) [2])	further results
poly(ADP-ribose) [PAR]		activation of Ub transfer from UbcH5~Ub to lysine [1]: robust activation
GST-RNF146(1–205) (domain or fragment, human, UniProt Q9NTX7-2 1-205, looked up) MAGCGEIDHSINMLPTNRKANESCSNTAPSLTVPECAICLQTCVHPVSLPCKHVFCYLCVKGASWLGKRCALCRQEIPEDFLDKPTLLSPEELKAASRGNGEYAWYYEGRNGWWQYDERTSRELEDAFSKGKKNTEMLIAGFLYVADLENMVQYRRNEHGRRRKIKRDIIDIPKKGVAGLRLDCDANTVNLARESSADGADSVSA	binds	
GST-RNF146 G337V/G338V (natural protein, human, UniProt Q9NTX7-2 1-358, looked up) MAGCGEIDHSINMLPTNRKANESCSNTAPSLTVPECAICLQTCVHPVSLPCKHVFCYLCVKGASWLGKRCALCRQEIPEDFLDKPTLLSPEELKAASRGNGEYAWYYEGRNGWWQYDERTSRELEDAFSKGKKNTEMLIAGFLYVADLENMVQYRRNEHGRRRKIKRDIIDIPKKGVAGLRLDCDANTVNLARESSADGADSVSAQSGASVQPLVSSVRPLTSVDGQLTSPATPSPDASTSLEDSFAHLQLSGDNTAERSHRGEGEEDHESPSSGRVPAPDTSIEETESDASSDSEDVSAVVAQHSLTQQRLLVSNANQTVPDRSDRSGTDRSVAGVVTVSVSVRSRRPDGQCTVTEV	binds	
GST-RNF146 G199V (natural protein, human, UniProt Q9NTX7-2 1-358, looked up) MAGCGEIDHSINMLPTNRKANESCSNTAPSLTVPECAICLQTCVHPVSLPCKHVFCYLCVKGASWLGKRCALCRQEIPEDFLDKPTLLSPEELKAASRGNGEYAWYYEGRNGWWQYDERTSRELEDAFSKGKKNTEMLIAGFLYVADLENMVQYRRNEHGRRRKIKRDIIDIPKKGVAGLRLDCDANTVNLARESSADVADSVSAQSGASVQPLVSSVRPLTSVDGQLTSPATPSPDASTSLEDSFAHLQLSGDNTAERSHRGEGEEDHESPSSGRVPAPDTSIEETESDASSDSEDVSAVVAQHSLTQQRLLVSNANQTVPDRSDRSGTDRSVAGGGTVSVSVRSRRPDGQCTVTEV	binds	
GST-RNF146-R163A (natural protein, human, UniProt Q9NTX7-2 1-358, looked up) MAGCGEIDHSINMLPTNRKANESCSNTAPSLTVPECAICLQTCVHPVSLPCKHVFCYLCVKGASWLGKRCALCRQEIPEDFLDKPTLLSPEELKAASRGNGEYAWYYEGRNGWWQYDERTSRELEDAFSKGKKNTEMLIAGFLYVADLENMVQYRRNEHGRRAKIKRDIIDIPKKGVAGLRLDCDANTVNLARESSADGADSVSAQSGASVQPLVSSVRPLTSVDGQLTSPATPSPDASTSLEDSFAHLQLSGDNTAERSHRGEGEEDHESPSSGRVPAPDTSIEETESDASSDSEDVSAVVAQHSLTQQRLLVSNANQTVPDRSDRSGTDRSVAGGGTVSVSVRSRRPDGQCTVTEV		binding result [3]: binds
His6-T7-RNF146 (full-length) (natural protein, human, UniProt Q9NTX7-2 1-358, looked up) MAGCGEIDHSINMLPTNRKANESCSNTAPSLTVPECAICLQTCVHPVSLPCKHVFCYLCVKGASWLGKRCALCRQEIPEDFLDKPTLLSPEELKAASRGNGEYAWYYEGRNGWWQYDERTSRELEDAFSKGKKNTEMLIAGFLYVADLENMVQYRRNEHGRRRKIKRDIIDIPKKGVAGLRLDCDANTVNLARESSADGADSVSAQSGASVQPLVSSVRPLTSVDGQLTSPATPSPDASTSLEDSFAHLQLSGDNTAERSHRGEGEEDHESPSSGRVPAPDTSIEETESDASSDSEDVSAVVAQHSLTQQRLLVSNANQTVPDRSDRSGTDRSVAGGGTVSVSVRSRRPDGQCTVTEV		binding result (TNKS(5ARC) [4]): binds
GST-RNF146 (full-length, wt) (natural protein, human, UniProt Q9NTX7-2 1-358, looked up) MAGCGEIDHSINMLPTNRKANESCSNTAPSLTVPECAICLQTCVHPVSLPCKHVFCYLCVKGASWLGKRCALCRQEIPEDFLDKPTLLSPEELKAASRGNGEYAWYYEGRNGWWQYDERTSRELEDAFSKGKKNTEMLIAGFLYVADLENMVQYRRNEHGRRRKIKRDIIDIPKKGVAGLRLDCDANTVNLARESSADGADSVSAQSGASVQPLVSSVRPLTSVDGQLTSPATPSPDASTSLEDSFAHLQLSGDNTAERSHRGEGEEDHESPSSGRVPAPDTSIEETESDASSDSEDVSAVVAQHSLTQQRLLVSNANQTVPDRSDRSGTDRSVAGGGTVSVSVRSRRPDGQCTVTEV	binds	
